Many of the other results were omitted from the sample, so hits are more common in it than they were.
T cruzi growth-1 = T. cruzi intracellular proliferation inhibitors, primary screen, cell-based, beta-gal Tulahuen parasites, NIH3T3 host, luminescence; T. cruzi beta-gal in NIH3T3, GalScreen luminescence, 90 h; inhibition, % at 8.34 µM; 5.9% of 77,000 active;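 active = mean inhibition above about 93%, with at least 55% of replicates each passing it, limit read from the data, passing the limit was not always enough; inconclusive = only one of those two conditions holds; inactive = neither condition holds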
IDH1 mut inh = inhibitors of IDH1 R132H reductase, primary screen, biochemical, plate reader, single point; Isocitrate dehydrogenase [NADP] cytoplasmic (Homo sapiens), O75874; AID 624101, 2012; diaphorase/resazurin fluorescence, 60 min; 0.18% of 70,000 active; inhibition, % at 10 µM; in the data active = inhibition above about 34%; inconclusive = no clear call, values can overlap the other calls; inactive = below about 11%;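 also: 0% = DMSO and 100% = no enzyme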
KDM4C inh = inhibitors of GASC-1 (KDM4C) histone demethylase, primary screen, biochemical, single concentration HTS; Lysine-specific demethylase 4C (Homo sapiens), Q9H3R0; GST-KDM4C 2-372, H3K9me3 peptide, LANCE TR-FRET; inhibition, % at 12.5 µM; 0.15% of 96,000 active;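 active = mean replicate inhibition above about 25%, with at least 55% of replicates also reaching it, limit read from the data, passing the limit was not always enough; inconclusive = only one of those two conditions met; inactive = neither condition met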
Target sequence (Q9H3R0 2-372 limits assumed): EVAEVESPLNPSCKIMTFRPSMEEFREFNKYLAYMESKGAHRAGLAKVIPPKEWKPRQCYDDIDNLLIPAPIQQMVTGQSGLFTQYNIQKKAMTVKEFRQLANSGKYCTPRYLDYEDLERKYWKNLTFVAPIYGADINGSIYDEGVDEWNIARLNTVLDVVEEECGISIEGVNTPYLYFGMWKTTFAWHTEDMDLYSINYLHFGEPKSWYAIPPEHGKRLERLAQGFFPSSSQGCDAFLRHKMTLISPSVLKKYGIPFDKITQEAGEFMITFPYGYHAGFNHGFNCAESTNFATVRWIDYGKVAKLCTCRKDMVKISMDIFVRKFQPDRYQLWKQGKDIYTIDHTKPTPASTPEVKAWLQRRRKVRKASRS
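Test system – GST-tagged GASC-1 (JMJD2C) catalytic fragment, aa 2-372 · Medium – HEPES buffer, pH 7.5, plus ascorbate · Reagent – H3K9me3 peptide with Fe(II)/2OG · Compound – one test concentration per compound · Timing – 30 min reaction, 60 min detection, RT · Technique – TR-FRET with Eu antibody and ULight streptavidin, EDTA stop · Read-out basis – inhibition from TR-FRET ratio decrease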
T cruzi growth-2 = T. cruzi intracellular proliferation inhibitors, confirmation, cell-based, NIH3T3 host, beta-gal parasite, luminescence, cherry-pick; T. cruzi beta-gal in NIH3T3, GalScreen luminescence, 90 h; 72% of 5,600 active; shares compounds with T cruzi growth-1; inhibition, % at 8.35 µM;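 active = mean replicate inhibition above about 95% and at least 55% of replicates individually reaching it, limit read from the data; inconclusive = only one of the two criteria is met; inactive = neither criterion is met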
T cruzi growth-3 = inhibitors of intracellular T. cruzi replication, confirmation, NIH3T3 host cells, beta-gal parasites, cherry-pick, set 2 | shares compounds with T cruzi growth-1 | T. cruzi beta-gal in NIH3T3, GalScreen luminescence, 90 h | inhibition, % at 2.09 µM | 21% of 5,600 active | AID 651740, 2012;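 active = mean inhibition above about 95%, with at least 55% of replicates also reaching it, limit read from the data; inconclusive = meets just one of the two conditions; inactive = meets neither condition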;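 also: plate controls were neutral control median for no effect and positive control median for full effect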
NIH3T3 tox = cytotoxicity in mouse NIH/3T3 fibroblasts, confirmation, cytotoxicity control for T. cruzi proliferation inhibitor project, cell-based, cherry-pick, single point; shares compounds with T cruzi growth-1; NIH/3T3 viability, CellTiter-Glo ATP luminescence, 90 h; cytotoxicity (signal decrease), % at 8.35 µM; 14% of 5,600 active; AID 651742, 2012;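 active = mean signal decrease across replicates above about 35% based on untreated-well scatter, with enough replicates individually passing, limit read from the data; inconclusive = no rule stated though some were filed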;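 also: 0% = median of neutral control wells and 100% = median of positive control wells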
3T3 cytotox 2 = NIH/3T3 fibroblast cytotoxicity, confirmation, cytotoxicity control, cell-based, cherry-pick, single point, set 2; shares compounds with T cruzi growth-1; NIH/3T3 viability, CellTiter-Glo ATP luminescence, 90 h; inhibition, % at 24.9 µM; 56% of 5,600 active; AID 651744, 2012;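 active = mean loss of cell viability signal at or above a set limit, and enough replicates individually reaching it; inconclusive = meets only the mean limit or only the replicate share; inactive = meets neither condition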;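 also: 0% = median of neutral control wells and 100% = median of positive control wells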
Active calls of the source: *; u = inconclusive; x = not tested or not shown.

SMILES	T cruzi growth-1	IDH1 mut inh	KDM4C inh	T cruzi growth-2	T cruzi growth-3	NIH3T3 tox	3T3 cytotox 2
C[C@@H]1CCCCO[C@H](CN(C)C(=O)NC2CCCCC2)[C@@H](C)CN([C@H](C)CO)C(=O)c2cc(NC(=O)Nc3cccc4ccccc34)ccc2O1	104*	3	-2	109*	30	-21	-15
N#C[C@@H]1[C@@H](c2ccc(C#CC3CCCC3)cc2)[C@H](CO)N1C(=O)Nc1ccc(F)cc1	92	x	-3	x	x	x	x
C[C@H]1CN([C@@H](C)CO)S(=O)(=O)c2ccc(-c3ccccc3F)cc2O[C@@H]1CN(C)Cc1cncnc1	35	-1	2	x	x	x	x
C[C@@H]1CCCCO[C@H](CN(C)C(=O)Nc2ccc(C(F)(F)F)cc2)[C@H](C)CN([C@H](C)CO)C(=O)c2cc(NS(=O)(=O)c3cccs3)ccc2O1	98*	-2	-1	103*	112*	15	-1
CCc1cccc2c(CCNC(=O)COc3ccc(F)cc3F)c(C)[nH]c12	x	-1	x	x	x	x	x
CCCC#Cc1ccc([C@H]2[C@H](CO)N3CCCCN(Cc4cccnc4)C[C@@H]23)cc1	115*	x	1	108*	69	-15	90*
COc1ccc(S(=O)(=O)N(C)C[C@H]2OCCCC[C@H](C)Oc3ccc(NS(=O)(=O)c4ccc(Cl)cc4)cc3C(=O)N([C@@H](C)CO)C[C@H]2C)cc1	x	x	-2	x	x	x	x
Cc1ccc(S(=O)(=O)Nc2ccc3c(c2)C(=O)N([C@@H](C)CO)C[C@@H](C)[C@@H](CN(C)C(=O)Cc2ccccc2)OCCCC[C@H](C)O3)cc1	78	0	0	x	x	x	x
O=C(Nc1ccc(C(F)(F)F)cc1)N[C@H]1CC[C@H](CCNC(=O)c2ccccc2F)O[C@H]1CO	5	0	0	x	x	x	x
COC(=O)c1ccc(C(=O)OC)c(NC(=O)COc2ccc3oc4c(c3c2)CCCC4)c1	x	0	x	x	x	x	x
C[C@H]1CCCCO[C@H](CN(C)S(=O)(=O)c2ccccc2)[C@@H](C)CN([C@@H](C)CO)C(=O)c2cc(NC(=O)Nc3ccc(F)cc3)ccc2O1	106*	x	-2	110*	62	11	1
CCN1C(=O)CS/C1=N\N1CCOCC1	x	2	x	x	x	x	x
COc1ccc(NC(=O)CCc2nc(-c3ccccc3)no2)cc1	x	0	x	x	x	x	x
O=C(c1cnccn1)N1CC[C@@H]2[C@H]1c1cc(-c3ccccc3F)ccc1N[C@@H]2CO	100*	x	-1	107*	28	20	44*
C[C@@H]1CN([C@@H](C)CO)C(=O)c2cc(NS(=O)(=O)c3ccc(Cl)cc3)ccc2O[C@@H](C)CCCCO[C@H]1CN(C)C(=O)Nc1cccc2ccccc12	96*	6	15	107*	102*	-13	13
C[C@H](CO)N1C[C@H](C)[C@@H](CN(C)C(=O)Nc2ccc(C(F)(F)F)cc2)OCCCC[C@H](C)Oc2ccc(NC(=O)Cc3ccccc3)cc2C1=O	128*	x	-1	108*	110*	13	u
O=C(Nc1ccc(-c2ccccc2)cc1)[C@H]1[C@H](CO)[C@H]2Cn3c(cccc3=O)[C@H]2N1CC1CCOCC1	63	x	1	x	x	x	x
CC(Sc1nc2ccccc2c(=O)[nH]1)C(=O)Nc1ccc(Cl)cc1 (stereo unspecified)	x	3	x	x	x	x	x
O=C(Nc1ccccc1)N1CCCCN2[C@@H](CO)[C@H](c3ccc(-c4ccccc4)cc3)[C@@H]2C1	99*	x	2	91	74	44*	103*
O=C(c1ccc(F)cc1)N1CC[C@@H]2[C@@H](CO)Nc3ccc(C#Cc4ccccc4F)cc3[C@@H]21	52	x	-3	x	x	x	x
COc1ccc(NC(=O)N(C)C[C@@H]2OCCCC[C@H](C)Oc3ccc(N(C)C)cc3C(=O)N([C@H](C)CO)C[C@@H]2C)cc1	41	x	3	x	x	x	x
C[C@H]1CN([C@@H](C)CO)S(=O)(=O)c2ccc(C#Cc3ccccn3)cc2O[C@@H]1CN(C)Cc1ccccc1	75	0	-24	x	x	x	x
Cc1cc(I)cnc1NC(=S)NC(=O)c1ccco1	x	2	x	x	x	x	x
O=C(c1cccc(F)c1)N1CCCCN2[C@H](CO)[C@@H](c3ccc(-c4ccccc4)cc3)[C@H]2C1	70	x	0	x	x	x	x
Nc1ccc(C(=O)CC2(O)C(=O)Nc3ccc(F)cc32)cc1 (stereo unspecified)	x	1	x	x	x	x	x
SMILES	T cruzi growth-1	IDH1 mut inh	KDM4C inh	T cruzi growth-2	T cruzi growth-3	NIH3T3 tox	3T3 cytotox 2
C[C@@H]1CN([C@H](C)CO)C(=O)c2cc(NC(=O)Nc3ccccc3)ccc2O[C@@H](C)CCCCO[C@H]1CN(C)Cc1ccc2c(c1)OCO2	62	x	2	x	x	x	x
O=C(COc1ccc(Br)cc1Cl)Nc1ccccc1CO	x	0	x	x	x	x	x
COc1ccc(OCC(=O)Nc2cc(-c3nc4ccccc4o3)ccc2C)cc1	x	0	x	x	x	x	x
Cc1cc(C)n(CC(O)COc2ccc3cc(Br)ccc3c2)n1 (stereo unspecified)	x	1	x	x	x	x	x
O=C(CSc1nnnn1-c1ccccc1)Nc1ccc2c(c1)OCCO2	x	1	x	x	x	x	x
CC(C)CC#Cc1ccc2c(c1)O[C@H](CN(C)C(=O)NC1CCCC1)[C@@H](C)CN([C@H](C)CO)S2(=O)=O	79	2	0	x	x	x	x
C[C@@H]1CCCCO[C@H](CN(C)CC2CCCCC2)[C@H](C)CN([C@@H](C)CO)C(=O)c2cc(NC(=O)Nc3ccc(C(F)(F)F)cc3)ccc2O1	u	x	0	97*	110*	121*	104*
Cc1nn(CC(O)COc2ccc3cc(Br)ccc3c2)c(C)c1Cl (stereo unspecified)	x	0	x	x	x	x	x
C[C@H]1CN([C@@H](C)CO)S(=O)(=O)c2ccc(-c3ccccc3F)cc2O[C@@H]1CN(C)S(C)(=O)=O	-48	-2	x	x	x	x	x
COc1ccc(-c2ccc3n(c2=O)C[C@@H]2[C@@H](CO)[C@H](C(=O)N(C)C)N(CC4CC4)[C@H]32)cc1	103*	x	28*	22	9	-3	19
O=C1C(=O)N(CCCn2ccnc2)C(c2ccccc2)C1C(=O)c1cccs1 (stereo unspecified)	x	3	x	x	x	x	x
C[C@@H]1CCCCO[C@H](CN(C)C(=O)Nc2ccc(F)cc2)[C@@H](C)CN([C@H](C)CO)C(=O)c2cc(NC(=O)NC3CCCCC3)ccc2O1	-8	x	2	x	x	x	x
CC(=O)Nc1ccc(C(=O)CSc2nnc(-c3ccccc3Cl)o2)cc1	x	1	x	x	x	x	x
Cc1cc(C(C)(C)C)c(O)c(C(C)(C)C)c1	x	-1	x	x	x	x	x
C=CCn1c(=S)[nH]c2sc3c(c2c1=O)CC(C)(C)OC3	x	1	x	x	x	x	x
CC(C)C1C(=O)NN(c2ccccc2)C1=S (stereo unspecified)	x	1	x	x	x	x	x
COc1ccc(S(=O)(=O)N(C)C[C@H]2OCCCC[C@@H](C)Oc3ccc(NS(=O)(=O)c4ccccc4)cc3C(=O)N([C@@H](C)CO)C[C@H]2C)cc1	107*	1	-2	u	43	-6	3
COc1cccc(NC(=O)N(C)C[C@@H]2Oc3cc(C#Cc4ccccc4)ccc3S(=O)(=O)N([C@@H](C)CO)C[C@@H]2C)c1	u	-3	0	x	x	x	x
C[C@@H]1CN([C@@H](C)CO)S(=O)(=O)c2ccc(-c3cccc(F)c3)cc2O[C@@H]1CN(C)C(=O)c1cccc(F)c1	51	0	1	x	x	x	x

Source: PubChem BioAssay
